Many of the other results were omitted from the sample, so hits are more common in it than they were.
Lmaj promast = inhibitors of Leishmania major promastigote growth; Leishmania major promastigotes, resazurin fluorescence viability; inhibition, % at 10 µM; 200,000 tested, 9% active; in the data active = inhibition above about 50%;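 note: promastigotes grown with compound for 44 hours at 28 °C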
HSF1 inhib = HSF1 inhibition; NIH3T3-HGL HSE-luciferase, MG132-induced, luminescence 8 h; stronger effect = lower value; activity change, negative = inhibition, % at 7.5 µM (by protocol); 300,000 tested, 0.77% active;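 active = more than half of replicate wells show activity change below -50%, luminescence cut by over half; inconclusive = some wells, but at most half, below -50%; inactive = no replicate well below -50%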;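 note: luciferase reports HSF-1 transcriptional activity via heat shock element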
Hsp70 activator = Hsp70 transcriptional activation, primary screen; activation, % at 10 µM; 200,000 tested, 0.04% active; HeLa Hsp70 promoter luciferase reporter, luminescence; scaled: vehicle 0, proteasome-inhibitor control 100%;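 active = activation above the mean across all tested compounds plus 3 SD, cutoff set per campaign, cut at about 5.5% in these data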
HSF-1 act = increases HSF-1 driven luciferase reporter signal | NIH3T3-HGL HSF-1 luciferase reporter, MG132, 8 h; 100% = twice DMSO control signal | 300,000 tested, 1.7% active | activation, % at 9 µM;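 active = mean replicate activation of at least 50% with a set share of replicates each reaching 50%; inconclusive = only one of those two conditions met; inactive = mean below 50% and too few replicates reaching it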
T cruzi repl = T. cruzi replication inhibition; T. cruzi beta-gal in NIH3T3, luminescence, 90 h; 300,000 tested, 1.4% active; inhibition, % (concentration not given with the values); AID 1885;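 active = mean inhibition across valid replicates above about 55%, limit read from the data; inconclusive = mean below that limit but half or more replicates reach it; inactive = mean below it, under half of replicates reach it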;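 note: signal also drops with host cell toxicity which is not excluded here; higher percent means less beta-gal luminescence so fewer parasites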
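Material: NIH/3T3 host cells with β-galactosidase reporter T. cruzi; Input: 5,000 host fibroblasts per well; Medium: DMEM, 2% fetal bovine serum; Compound: 50 nL DMSO compound solution per well; Schedule: 3 h host attachment, then at least 90 h co-culture; Detection: luminescent β-galactosidase signal after 60 min lysis.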
Large screens that a line does not name were inactive.

CC1CCN(C(=O)c2ccc(N3CC4CC(C3)c3cccc(=O)n3C4)c([N+](=O)[O-])c2)CC1 (stereo unspecified)	Lmaj promast 70.8
Nc1ccc2ccc3cccc[n+]3c2c1	none (no result: Lmaj promast, Hsp70 activator)
COc1ccc(C(O)c2ccccc2OP(=O)(N(C)C)N(C)C)cc1 (stereo unspecified)	Lmaj promast 66
Cc1ccc(-c2nn(Cc3ccccc3)cc2C=O)cc1	HSF-1 act 53
CN1C2CCC1CC(OC(=O)c1ccc(Cl)cc1)(C(=O)O)C2 (stereo unspecified)	none
COc1ccc2c(c1)/C(=C/c1cnc[nH]1)C(=O)N2	none (no result: Lmaj promast, Hsp70 activator)
COc1cc2c(cc1OC)-c1c(OC)c(OC)c(OC)c3ccnc(c13)C2=O	Lmaj promast 78
CCCCCCOc1ccc(CN2CCN(C)CC2)cc1	Lmaj promast 99.9, HSF1 inhib inconclusive, T cruzi repl 68.3
CCCCn1c(NS(=O)(=O)c2ccccc2)c(C(=O)OCC)c2nc3ccccc3nc21	Lmaj promast 99
CCc1ccc(CNCCc2ccc(F)cc2)cc1	T cruzi repl 59
COc1ccc(N=Nc2c(O)[nH]c(=S)[nH]c2=O)cc1	none
Cc1cc(C(=O)CS(=O)c2ccc(F)cc2)cc(C)c1OC(=O)N(C)C (stereo unspecified)	none
COc1ccc(CCNCc2ccccc2F)cc1	none (no result: Lmaj promast, Hsp70 activator)
O=c1cccc2n1CC1CC2CN(Cc2c(Cl)cccc2Cl)C1 (stereo unspecified)	none
COC(=O)C1=C(N)Oc2cc(C)oc(=O)c2C12C(=O)Nc1ccccc12 (stereo unspecified)	none
O=C1NC(=O)C(=Cc2ccc(-c3cc(Cl)ccc3[N+](=O)[O-])o2)C(=O)N1	Lmaj promast 64.3
Oc1ccccc1C1NCc2ccccc2-n2cccc21 (stereo unspecified)	none (no result: Lmaj promast, Hsp70 activator)
CCOC(=O)c1c(N)n(CCN2CCCCC2)c2nc3ccccc3nc12	Lmaj promast 55
CCN(CC)CC(O)c1ccc(C2CCCC2)cc1 (stereo unspecified)	Lmaj promast 94
C[n+]1c(-c2ccccc2)c2cc(N)ccc2c2ccc(N)cc21	T cruzi repl 62 (no result: Lmaj promast, Hsp70 activator)
CC(=O)c1ccc(OC(C)C)c(Cc2c(O)[nH]c(=S)[nH]c2=O)c1	none
Cn1cnnc1Sc1cc(N2CCNCC2)ccc1[N+](=O)[O-]	none (no result: Lmaj promast, Hsp70 activator)
CCCCCCn1c(=O)c(C(=O)Nc2cnccn2)c(O)c2ccccc21	Lmaj promast 100
O=C1CN=C(c2ccccc2)c2cc(Br)ccc2N1Cc1cc(=O)n2ccccc2n1	Lmaj promast 82
COc1ccc(C[C@H]2NC[C@H](O)[C@H]2OC(C)=O)cc1	HSF1 inhib -75 (no result: Lmaj promast, Hsp70 activator)
Fc1ccc(CNCCc2ccc3c(c2)OCO3)cc1	none (no result: Lmaj promast, Hsp70 activator)
CN(C)CCOC(=O)c1cn(Cc2ccccc2)c2ccccc12	Lmaj promast 100
CCCCC(CC)CNCC(O)c1ccccc1 (stereo unspecified)	T cruzi repl 77.7
C=CCn1c(O)c(C(CC)=NCCc2c[nH]c3ccccc23)c(=O)[nH]c1=O	none (no result: Lmaj promast, Hsp70 activator)
CC(=O)OC1(c2ccccc2)CCN(C)C2CCCCC21 (stereo unspecified)	HSF1 inhib -52
CCOc1cccc(C2NCc3ccccc3-n3cccc32)c1O (stereo unspecified)	HSF-1 act 93
Cc1ccccc1C(O)(Cc1ccccc1)C1CN2CCC1CC2 (stereo unspecified)	Lmaj promast 98
CCCC(CCC)C(=O)OC[N+](C)(C)CCOC(=O)C(O)(c1ccccc1)C1CCCC1 (stereo unspecified)	T cruzi repl 55.0
O=c1[nH]c(O)c(N=Nc2ccc3c(c2)OCCO3)c(=O)[nH]1	HSF1 inhib -62
COc1ccc(CCNC(=O)c2c(N)n(CCN3CCOCC3)c3nc4ccccc4nc23)cc1	Lmaj promast 96
O=[N+]([O-])c1ccc(NCCCN2CCOCC2)c2ncccc12	Lmaj promast 87
CC(C)N1C(=O)NC(=O)C2(Cc3cc([N+](=O)[O-])ccc3N(C)C2c2ccccc2)C1=O (stereo unspecified)	none
Nc1c(C(=O)NCCc2ccccc2)c2nc3ccccc3nc2n1CCN1CCOCC1	none
CN1C2CCC1CC(OC(=O)c1ccc(Cl)cc1)C2 (stereo unspecified)	Lmaj promast 97
CN(C)C(=O)Oc1ccc2c(c1)O/C(=C\c1ccc(Cl)cc1)C2=O	HSF-1 act 57 (no result: Lmaj promast, Hsp70 activator)
CCCCn1c(=O)c(C(=O)Nc2ccsc2C(=O)OC)c(O)c2ccccc21	Lmaj promast 53
Fc1ccc(CCNCc2ccc(Cl)c(Cl)c2)cc1	T cruzi repl 67
Cc1nc2ccccc2c(=O)n1-c1ccc(Cl)cc1[N+](=O)[O-]	none
CCCCCn1c(=O)c(C(=O)Nc2ccccn2)c(O)c2ccccc21	HSF1 inhib inconclusive (no result: Lmaj promast, Hsp70 activator)
O=C(NCCCn1ccnc1)C(Cl)(Cl)Cl	none
O=C1NC2C(O)C(O)C(O)C(O)C2c2cc3c(c(O)c21)OCO3 (stereo unspecified)	HSF1 inhib 88.6, HSF-1 act 88.6 (no result: Lmaj promast, Hsp70 activator, T cruzi repl)
NC(=S)N/N=C/c1coc2ccccc2c1=O	none
COC(=O)C1=C(C(=O)OC)C2OC1c1cc3ccccc3cc12	HSF1 inhib 58.9, HSF-1 act 58.9 (no result: Lmaj promast, Hsp70 activator, T cruzi repl)
OCC[n+]1c2ccccc2nc2ccc(N3CCOCC3)cc21	none (no result: Lmaj promast, Hsp70 activator)
O=[N+]([O-])c1oc2ccc3ccccc3c2c1CCO	none (no result: Lmaj promast, Hsp70 activator, T cruzi repl)
Clc1ccc(OCC#CCN2CCCC2)cc1	none
CC(c1ccccc1)[n+]1ccccc1 (stereo unspecified)	none (no result: Lmaj promast, Hsp70 activator)
Cc1ccc(-c2nn(Cc3ccccc3)cc2C(=O)O)cc1	none (no result: Lmaj promast, Hsp70 activator)
OC1/C(=C/c2ccccc2C(F)(F)F)N2CCC1CC2 (stereo unspecified)	HSF1 inhib -77.9
Cc1ccc(Cn2cc(C=O)c(-c3ccc(F)cc3)n2)cc1	HSF-1 act 57 (no result: Lmaj promast, Hsp70 activator)
COc1cc(OC)c(OC)cc1CNCCc1ccc(F)cc1	T cruzi repl 63 (no result: Lmaj promast, Hsp70 activator)
CC(C)COc1ccc(C2(C#N)CC[N+](C)(C)CC2)cc1	none
CN1CCN(CCC(C#N)(c2ccccc2)c2ccccc2)CC1	Lmaj promast 79
COc1cc(OC)c(OC)cc1CNCCc1ccc(OC)c(OC)c1	none
Cc1ccc(C(=O)n2cc(CCN3CCS(=O)(=O)CC3)c3ccccc32)cc1	none
Cc1ccc(-c2cc(-c3ccc(C)cc3)[n+](-c3ccccc3)c(-c3ccc(C)cc3)c2)cc1	none (no result: Lmaj promast, Hsp70 activator)
COc1cc2c(cc1OC)CC[N+](C)=C2	none
CCc1ccc(C(=O)C23CN4CN(CN(C4)C2)C3)cc1	none
CC(=O)O[C@@H]1/C=C/[C@](C)(O)C[C@@H](C)C/C=C/[C@H]2[C@@H]3O[C@]3(C)[C@@H](C)[C@H]3[C@H](Cc4ccccc4)NC(=O)[C@@]312	none (no result: Lmaj promast, Hsp70 activator)
COc1cccc(N=Nc2c(O)[nH]c(=S)[nH]c2=O)c1	HSF-1 act 103 (no result: Lmaj promast, Hsp70 activator)
O=[N+]([O-])c1ccc(CNCCc2ccccc2)cc1	T cruzi repl 59 (no result: Lmaj promast, Hsp70 activator)
COc1cccc(OCc2cc(C(=O)N3C[C@H]4C[C@@H](C3)c3cccc(=O)n3C4)no2)c1	HSF-1 act 73.0 (no result: Lmaj promast, Hsp70 activator)
